Reference: ChEMBL document CHEMBL1154711, “Original quinazoline derivatives displaying antiplasmodial properties” (Eur J Med Chem, 2010)

How the values were obtained:
[1] = Selectivity index, ratio of IC50 for human HepG2 cells to IC50 for chloroquine-resistant Plasmodium falciparum W2
[2] = Selectivity index, ratio of IC50 for human K562 cells to IC50 for chloroquine-resistant Plasmodium falciparum W2
K562 = assay: Cytotoxicity against human K562 cells after 72 hrs by flow cytometry; type: functional, cell-based
Summary of the method: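 Cells were treated with a concentration range for 72 h at 37 °C, 6% CO2, with solvent and doxorubicin controls, and wells were checked for precipitate. Cells were stained with propidium iodide and live cells counted by flow cytometry. IC50 is the concentration giving a 50% decrease in proliferation versus control, from nonlinear regression of dose–response curves, mean of three independent experiments.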

HepG2 = assay: Cytotoxicity against human HepG2 cells after 72 hrs by MTT assay; type: cell-based
Summary of the method: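 Cells in RPMI with 10% FBS, glutamine and penicillin/streptomycin were grown 24 h at 37 °C, 6% CO2, then exposed to a concentration range for 72 h. Wells were checked microscopically for precipitate. MTT (5 mg/mL in PBS) was added in serum-free medium for 2 h, formazan dissolved in DMSO, and absorbance read at 570 nm (630 nm reference). Viability is % of untreated control; the 50% cytotoxic concentration comes from the dose–response curve, mean of three experiments.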

Plasmodium falciparum = assay: Antiplasmodial activity against chloroquine-resistant Plasmodium falciparum W2 infected in human erythrocyte after 48 hrs by flow cytometry; type: functional, organism-based
Summary of the method: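 W2 strain (chloroquine-, pyrimethamine- and proguanil-resistant) kept in RPMI 1640 with 25 mM HEPES, 25 mM NaHCO3 and 10% A+ human serum. Cultures held at 37 °C under 10% O2, 6% CO2, 84% N2. Assay wells at 2% haematocrit; compounds added in DMSO or water. Incubated 48 h with no medium change. Infected erythrocytes counted by hydroethidine flow cytometry. IC50 taken from three independent experiments.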

Leishmania donovani = assay: Antileishmanial activity against GFP-transfected Leishmania donovani HOM/IN/01/2001 promastigotes after 72 hrs; type: functional, organism-based; details: HOM/IN/01/2001, 72 h
Summary of the method: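 GFP-expressing promastigotes at 10⁵ parasites/mL in medium with 10% FCS and G418, exposed in duplicate to a concentration range of compounds in DMSO (final <0.5% v/v) for 72 h at 27 °C. DMSO and amphotericin B controls were included. Growth was read by flow cytometry (488 nm argon laser, green FL1 fluorescence). The IC50 is the 50% growth decrease, from three independent experiments.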

Toxoplasma gondii = assay: Antitoxoplasmic activity against Toxoplasma gondii PRU-betaGal tachyzoite after 96 hrs by colorimetric microtiter assay; type: functional, organism-based
Summary of the method: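 Confluent HFF monolayers (10⁴ cells seeded per well) in phenol red-free RPMI 1640 with 10% FCS and glutamine/penicillin–streptomycin were infected with 2×10³ tachyzoites per well for 3 h at 37 °C, 6% CO2. Compounds in DMSO (<0.5% v/v) were added in triplicate for 96 h. CPRG was then added for 24 h and β-galactosidase read at 570/630 nm, blanked on uninfected wells. IC50 from three independent experiments.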

[3] = Homo sapiens, K562, 72 h, read-out: IC50
[4] = Homo sapiens, HepG2, 72 h, read-out: IC50
[5] = Plasmodium falciparum, W2, 48 h, read-out: IC50

Compound | Ratio IC50 [1] | Ratio IC50 [2] | IC50 (K562; [3]) [µM] | IC50 (HepG2; [4]) [µM] | IC50 (Plasmodium falciparum; [5]) [µM] | IC50 (Leishmania donovani) [µM] | IC50 (K562; k562) | IC50 (HepG2; hepg2) | IC50 (Plasmodium falciparum) | IC50 (Toxoplasma gondii) [µM]
C[C@H]1c2cccc(O)c2C(=O)C2=C(O)[C@]3(O)C(=O)C(C(N)=O)=C(O)[C@@H](N(C)C)[C@@H]3[C@@H](O)[C@@H]21.O [DOXYCYCLINE] | 3.1 | 2.3 |  |  |  |  |  |  |  | 
CC(C)=Cc1nc(Nc2ccc(F)cc2)c2cc([N+](=O)[O-])ccc2n1 | 4.8 | >11 | > 62 | 27 | 5.6 |  |  |  |  | 
C[C@@H]1[C@H](O)[C@@H](C)/C=C/C=C/C=C/C=C/C=C/C=C/C=C/[C@H](O[C@@H]2O[C@H](C)[C@@H](O)[C@H](N)[C@@H]2O)C[C@@H]2O[C@](O)(C[C@@H](O)C[C@@H](O)[C@H](O)CC[C@@H](O)C[C@@H](O)CC(=O)O[C@H]1C)C[C@H](O)[C@H]2C(=O)O [AMPHOTERICIN B] |  |  |  |  |  | 0.06 |  |  |  | 
Cc1ccc(S(=O)(=O)Cc2nc(Nc3ccccc3Cl)c3ccccc3n2)cc1 | >3.6 | 1.7 | 24 | > 50 | 14 |  |  |  |  | 
CC(C)=Cc1nc(Nc2cccc(Br)c2)c2cc([N+](=O)[O-])ccc2n1 | >2 | >8 | > 62 | > 15 | 7.5 |  |  |  |  | 
Cc1ccc(S(=O)(=O)Cc2nc(Nc3cccc(Br)c3)c3cc([N+](=O)[O-])ccc3n2)cc1 |  |  |  |  |  |  | ND(Insoluble) | ND(Insoluble) | ND(Insoluble) | 
Cc1ccc(S(=O)(=O)Cc2nc(Nc3ccccc3)c3ccccc3n2)cc1 |  |  |  |  |  |  | ND(Insoluble) | ND(Insoluble) | ND(Insoluble) | 
Cc1ccc(S(=O)(=O)Cc2nc(Nc3ccc(F)cc3)c3ccccc3n2)cc1 | >0.75 | >1 | > 20 | > 15 | 20 |  |  |  |  | 
Cc1ccc(S(=O)(=O)Cc2nc(Nc3ccc(F)cc3)c3cc([N+](=O)[O-])ccc3n2)cc1 | >23 | >57 | > 125 | > 50 | 2.2 | > 25 |  |  |  | > 25
Cc1ccc(S(=O)(=O)Cc2nc(Nc3ccccc3)c3cc([N+](=O)[O-])ccc3n2)cc1 | >5 | >25 | > 125 | > 25 | 5 |  |  |  |  | 
COc1cccc2c1C(=O)c1c(O)c3c(c(O)c1C2=O)C[C@@](O)(C(=O)CO)C[C@@H]3O[C@H]1C[C@H](N)[C@H](O)[C@H](C)O1 [DOXORUBICIN] |  |  |  | 0.2 |  |  |  |  |  | 
Cc1ccc(S(=O)(=O)Cc2nc(Nc3cccc(Cl)c3)c3cc([N+](=O)[O-])ccc3n2)cc1 | >77 | >96 | > 125 | > 100 | 1.3 | 11 |  |  |  | > 25
Cc1ccc(S(=O)(=O)Cc2nc(Nc3cccc(C(F)(F)F)c3)c3cc([N+](=O)[O-])ccc3n2)cc1 | >105 | >131 | > 125 | > 100 | 0.95 | 24 |  |  |  | > 25
CC(C)=Cc1nc(Nc2ccccc2)c2cc([N+](=O)[O-])ccc2n1 | 2.9 | >7 | > 125 | 50 | 17 |  |  |  |  | 
Cc1ccc(S(=O)(=O)Cc2nc(Nc3cccc(Br)c3)c3ccccc3n2)cc1 | >1.2 | >1.2 | > 15 | > 15 | 13 |  |  |  |  | 
CCc1nc(N)nc(N)c1-c1ccc(Cl)cc1 [PYRIMETHAMINE] |  |  |  |  |  |  |  |  |  | 1.5
CC(C)=Cc1nc(Nc2cccc(C(F)(F)F)c2)c2cc([N+](=O)[O-])ccc2n1 | 31.3 | >39 | > 125 | > 100 | 3.2 |  |  |  |  | 
Cc1ccc(S(=O)(=O)Cc2nc(Nc3cccc(C(F)(F)F)c3)c3ccccc3n2)cc1 | >1.7 | >1.7 | > 25 | > 25 | 15 |  |  |  |  | 
